From ChEMBL document CHEMBL2331318, “Azide-alkyne cycloaddition en route to 1H-1,2,3-triazole-tethered 7-chloroquinoline-isatin chimeras: synthesis and antimalarial evaluation” (Eur J Med Chem, 2013)

tested on: Plasmodium falciparum; experiment: In vitro antimalarial activity against ring stage of chloroquine-resistant Plasmodium falciparum W2 cultured in medium containing 10% human serum assessed as inhibition of parasite growth after 48 hrs by YOYO-1 dye based flow cytometry; assay type: functional, organism-based; conditions: W2, 48 h
How it was run: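 Ring-stage microwell cultures were exposed to a range of compound concentrations for 48 h, with 0.1% DMSO maximum and in the no-inhibitor controls. Cells were fixed in 1% formaldehyde/PBS pH 7.4 for 48 h at room temperature, then stained with 1 nM YOYO-1 in 0.1% Triton X-100/PBS. Parasitemia was counted by flow cytometry, and IC50 obtained by nonlinear regression of % control parasitemia from duplicate experiments.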

Row | Structure (SMILES) | IC50 [µM]
1 | O=C1C(=O)N(Cc2cnnn2CCNc2ccnc3cc(Cl)ccc23)c2ccc(Cl)cc21 | 1.37
2 | O=C1C(=O)N(Cc2cnnn2CCCNc2ccnc3cc(Cl)ccc23)c2ccccc21 | 3.85
3 | O=C1C(=O)N(Cc2cnnn2CCNc2ccnc3cc(Cl)ccc23)c2ccc(F)cc21 | 2.3
4 | O=C1C(=O)N(Cc2cnnn2-c2ccnc3cc(Cl)ccc23)c2ccc(F)cc21 | > 5
5 | O=C1C(=O)N(Cc2cnnn2CCNc2ccnc3cc(Cl)ccc23)c2ccc(Br)cc21 | 1.73
6 | O=C1C(=O)N(Cc2cnnn2CCNc2ccnc3cc(Cl)ccc23)c2ccccc21 | 3.07
7 | Cc1ccc2c(c1)C(=O)C(=O)N2Cc1cnnn1CCCNc1ccnc2cc(Cl)ccc12 | 1.3
8 | O=C1C(=O)N(Cc2cnnn2CCCNc2ccnc3cc(Cl)ccc23)c2ccc(F)cc21 | 1.35
9 | O=C1C(=O)N(Cc2cnnn2CCCNc2ccnc3cc(Cl)ccc23)c2ccc(Br)cc21 | 1.66
10 | O=C1C(=O)N(Cc2cnnn2CCCNc2ccnc3cc(Cl)ccc23)c2ccc(Cl)cc21 | 1.21
11 | O=C1C(=O)N(Cc2cnnn2-c2ccnc3cc(Cl)ccc23)c2ccc(Br)cc21 | > 5
12 | Cc1ccc2c(c1)C(=O)C(=O)N2Cc1cnnn1CCNc1ccnc2cc(Cl)ccc12 | 1.63
13 | O=C1C(=O)N(Cc2cnnn2-c2ccnc3cc(Cl)ccc23)c2ccccc21 | > 5
14 | Cc1ccc2c(c1)C(=O)C(=O)N2Cc1cnnn1-c1ccnc2cc(Cl)ccc12 | > 5
15 | O=C1C(=O)N(Cc2cnnn2-c2ccnc3cc(Cl)ccc23)c2ccc(Cl)cc21 | > 5
